Experimental data: the EternaBench riboswitch data

Tested on: MS2 coat protein
Assay: apparent Kd, MS2 coat protein; higher = weaker binding; RNA-MaP array; FMN 200 µM where present
Summary of the method: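 Stalled E. coli RNA polymerase produced the designs on Illumina sequencing-chip clusters. SNAP-549-labelled MS2 coat protein was added from 0.7 or 1.5 nM, doubling to 3 µM, without and then with constant ligand, in 100 mM Tris-HCl pH 7.5, 80 mM KCl, 4 mM MgCl2, BSA, DTT, yeast tRNA and Tween-20. The apparent Kd is the median of filtered per-cluster fits of green signal normalised to red-channel RNA signal and control-cluster median Fmax.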

[1] = designed as: OFF switch for flavin mononucleotide, no ligand
[2] = ligand present: flavin mononucleotide, designed as: OFF switch for flavin mononucleotide
[3] = designed as: ON switch for flavin mononucleotide, no ligand
[4] = ligand present: flavin mononucleotide, designed as: ON switch for flavin mononucleotide

Sequence: GACUGACGAGGAUAUACAUGAGGAUCACCCAUGUAAGAUCAGCGACGAUAGUCGCAAUGUAGAAGGCGUCAGUC
- apparent Kd [1]: 29.8 nM
- apparent Kd [2]: 293 nM

Sequence: UAGUGCGUUAGAGGAUAUUCUAAAUAAAAUAAUAAGACAUGAGGAUCACCCAUGUAUGUACAUGGGAAGAAGGCUGAUGUGCUA
- apparent Kd [3]: 573 nM
- apparent Kd [4]: 42.9 nM

Sequence: CCAGGCAGUGUGAGGAUAUCGUGGUCCUUGGAUCACGAGAAGGCACAUGAGGAUCACCCAUGUGAAUAGCUUGG
- apparent Kd [1]: 22.2 nM
- apparent Kd [2]: 87.3 nM

Sequence: CGCCUGCGUAGAAUUAGCAGCUGACAGGAUAUGACAUGAGGAUCACCCAUGUGAAUUAAGAAGAGUCAGAAGGGUCACGACGCG
- apparent Kd [1]: 9.4 nM
- apparent Kd [2]: 10.8 nM

Sequence: GUAGCAUACCAAGGAUAUUUAGGGCUUUGAUAGACAUGAGGAUCACCCAUGUGGCGUUAGUCAAGGGAGAAGGUGGUAUGCUAC
- apparent Kd [3]: 22.6 nM
- apparent Kd [4]: 14.5 nM

Sequence: GCAAUAGCAUGAGGAUAUGCUGGAGUUUAGACAGUAGAAGGCAUGUCAUAAGACAUGAGGAUCACCCAUGUAGUUACAAUGGCA
- apparent Kd [3]: 18.4 nM
- apparent Kd [4]: 13.6 nM

Sequence: AAUAUGAGCUGGAAUAAAACCUGAACAUGAGGAUCACCCAUGUAGGAUAUCAGCACGAUAAGUGCUGAGAAGGACAACCAGCUC
- apparent Kd [1]: 14 nM
- apparent Kd [2]: 14.6 nM

Sequence: ACAAGACAUGAGGAUCACCCAUGUAAAGAAAACGCAGGAUAUGCAAAAAAAUUCAUGGGUGCAGAAGGGCGAAAAA
- apparent Kd [3]: 68.1 nM
- apparent Kd [4]: 322 nM

Sequence: UUAGAAUUUGCAGGAUAUUGUAUUUUAUUACAUCAAGAAGGGCAUUACAUGAGGAUCACCCAUGUUAACAUGGUUAUAAAUUUU
- apparent Kd [1]: 94.8 nM
- apparent Kd [2]: 29.5 nM

Sequence: CCAUGCGGAAUAGGAUAUUCAUUCAUGAGGAUAGAAGAAGGGUUACAUGAGGAUCACCCAUGUAUACACAUGAGGAUCCCUUAC
- apparent Kd [1]: 162 nM
- apparent Kd [2]: 180 nM

Sequence: UCUGCCGCCGUGAGGAUAUGCCCAAAGAAAAGCGGGCAGAAGGCACAUGAGGAUCACCCAUGUCCCGCGGUUUU
- apparent Kd [1]: 18 nM
- apparent Kd [2]: 38.4 nM

Sequence: UAUAAGAACGAAGGAUAUGGUUACAUGAGGAUCACCCAUGUAUUAAUAUUGAUCUAUUUUUAUAACCAGAAGGUCGAGAGUAAA
- apparent Kd [1]: 27.4 nM
- apparent Kd [2]: 39.7 nM

Sequence: AAUCAACGAAUACCAGGGCAUUAAUGAGAAGGCCAAUCACAUGAGGAUCACCCAUGUACGAGAGUGGAGGAUAUCAGUGGGCCG
- apparent Kd [3]: 111 nM
- apparent Kd [4]: 11.3 nM

Sequence: AUAAACGCAGGAUAUACAUGAGGAUCACCCAUGUCCGCGCUUGUUGCGGGCACCUGAUGUAGAAGGGCGGGCGC
- apparent Kd [1]: 214 nM
- apparent Kd [2]: 184 nM

Sequence: UUCAUGUGAGGAUAUGCGGCACCAGGCAAGCCUAGUGCUGAGCAGAAGGCACAUGAGGAUCACCCAUGUGCUCC
- apparent Kd [1]: 29.3 nM
- apparent Kd [2]: 72.2 nM

Sequence: UCAACCGGCGCCGGUUAAACAUGAGGAUCACCCAUGUACUCCAGAAGGCCGCCCAAGAACGGAGUGGAGGAUAUGGAGGUUCUC
- apparent Kd [3]: 45.1 nM
- apparent Kd [4]: 28.7 nM

Sequence: UUUCAUUACCCGAAGGAUAUCGCUCUUCCGACAUGAGGAUCACCCAUGUACUAGCCCUCCCUGCUCGAGAAGGUCGCGCGUGAAC
- apparent Kd [3]: 103 nM
- apparent Kd [4]: 67.4 nM

Sequence: GGUGAGUGAGGAUAUCCAGGUCCUGACAUGAGGAUCACCCAUGUAUACGUCACGUGCGGAGGAGAAGGCACAAUAA
- apparent Kd [1]: 91.1 nM
- apparent Kd [2]: 297 nM

Sequence: UGAUAACAUGUAGGAUAUCCAGCAUUGACCAUCGGAGAAGGACAUGAGGAUCACCCAUGUACCGAUACAAUGGGAUAUGGGAAU
- apparent Kd [1]: 20.1 nM
- apparent Kd [2]: 27.2 nM

Sequence: UAUAAGCUAGGAUAUACUAACGAAACUAAUGCAUAUAUAUAACAUGAGGAUCACCCAUGUAGAAGGAGCAGAAU
- apparent Kd [1]: 25.5 nM
- apparent Kd [2]: 23 nM

Sequence: ACAUGAGGAUCACCCAUGUACAGGGUUUAGUUUCAUUGUUUGAAGGAUAUACUUAGUUAGUUGUUGUAGAAGGUCAUAUUUUAU
- apparent Kd [1]: 203 nM
- apparent Kd [2]: 265 nM

Sequence: AUAUCUUACCAAGGAUAUUUAAGAUUUGUGUAGACAUGAGGAUCACCCAUGUGGCCUUAGUCACGGGAGAAGGUGGUUUGAUAU
- apparent Kd [3]: 878 nM
- apparent Kd [4]: 493 nM

Sequence: GGAUGACAAAGUCAUCCAAAUCGAACAUGAGGAUCACCCAUGUAGGAUAUGCUACUCAAAGAGUAGCAGAAGGACAUGUGCUUU
- apparent Kd [1]: 37.1 nM
- apparent Kd [2]: 196 nM

Sequence: AAGCACAGAGGAUAUACAAUCCUCAGUGGGUCUGGCGAGCCACAUGAGGAUCACCCAUGUAGAAGGCUGGGCUC
- apparent Kd [1]: 11.8 nM
- apparent Kd [2]: 14.6 nM

Sequence: ACUAGAAGCGUGAAAUAUCACAUGAGGAUCACCCAUGUGACGCAGGAUAUAACAAAAUCAGAAGGUUAGAAGGGUGAGCACGCC
- apparent Kd [3]: 26.8 nM
- apparent Kd [4]: 20.2 nM

Sequence: GUCAGCUCGUGAGGAUAUACAACACUGCAUCGGCAGUGUAUUAAGAUCACAUGAGGAUCACCCAUGUAGAAGGCACGAGCUGAU
- apparent Kd [1]: 13 nM
- apparent Kd [2]: 246 nM

Sequence: GCUGGACAAGGAUAUACAAUCGUGCUUCGGCACGUAAGGUCACAUGAGGAUCACCCAUGUAGAAGGUGUCCAGC
- apparent Kd [1]: 23.8 nM
- apparent Kd [2]: 157 nM

Sequence: UGUCGGAGCAGAGGAUAUUACAUGAGGAUCACCCAUGUAUGAACCAAUAGCUGGAAACAGCAAUGUAAGAAGGCUGCUCCUACA
- apparent Kd [1]: 12.5 nM
- apparent Kd [2]: 147 nM

Sequence: UUCAGCUCGUGAGGAUAUACAUGUGCUGGAAACAGCACUAUUGUGUUCACAUGAGGAUCACCCAUGUAGAAGGCACGAGCUGAG
- apparent Kd [1]: 18.6 nM
- apparent Kd [2]: 82.1 nM

Sequence: ACAUGAGGAUCUCCCAUGUAAAAUUAGGAUAUAUAACUGCACAUGAGGAUCACCCAUGUUUUACCGUAGAAGGGAUAAAUAAUU
- apparent Kd [3]: 1010 nM
- apparent Kd [4]: 567 nM

Sequence: GUUGUUUCUGAGGAUAUUAUUUUAUUCGAUUGAUAAGAAGGCAGUACAUGAGGAUCACCCAUGUGGGUAGUUUG
- apparent Kd [1]: 94.2 nM
- apparent Kd [2]: 172 nM

Sequence: UUACAUACAAAGGUACAUGAGGAUCACCCAUGUUUGUUGGGAAGAAGGGUAACAGUACUACAUAUAUAGGAUAUUUCACAAAUA
- apparent Kd [3]: 122 nM
- apparent Kd [4]: 86.6 nM

Sequence: GUCAGCUCGUGAGGAUAUACAACACUGCUCCGGCAGUGUAUUAAGAUCACAUGAGGAUCACCCAUGUAGAAGGCACGAGCUGAU
- apparent Kd [1]: 13.3 nM
- apparent Kd [2]: 237 nM

Sequence: UUACUCAUGUAAGGAUAUGCAGCCGAAACGGCUGUAGAAGGUACUAAAAUACAUGAGGAUCACCCAUGUCUUUUUAAUUUAGAC
- apparent Kd [3]: 103 nM
- apparent Kd [4]: 74.6 nM

Sequence: AUGGCGUGAGGAUAUGCGCAGGUUAACAUGAGGAUCACCCAUGUGGGCAUUGGUUUUCACGCAGAAGGUACGUUAA
- apparent Kd [1]: 14.5 nM
- apparent Kd [2]: 15.2 nM

Sequence: GCGUCACAAUUAGAACCAAUACGAACAUGAGGAUCACCCAUGUAGGAUAUGCUAGAAGUUGAGUUGCAGAAGGACAUUUAUCGC
- apparent Kd [1]: 10.6 nM
- apparent Kd [2]: 9.8 nM

Sequence: CUUAUUUGAGGAUAUACGUCACCGUCUUCAUGAGUUCAAAUACAUGAGGAUCACCCAUGUAGAAGGCAAUUACU
- apparent Kd [1]: 25.8 nM
- apparent Kd [2]: 39.4 nM

Sequence: GUAGCAUAAUCAGGAUAUUCAGAGAAUAAAUAAACAUGAGGAUCACCCAUGUGGCGAAAGCCUAGGGAGAAGGGAUAAUGCUAC
- apparent Kd [3]: 118 nM
- apparent Kd [4]: 24.8 nM

Sequence: AGCAGGUGAGGAUAUCGAUUAAGAUUAACAUUAUUAUUAAACGAGAAGGCACAUGAGGAUCACCCAUGUAAGGA
- apparent Kd [1]: 29.9 nM
- apparent Kd [2]: 41.3 nM

Sequence: GAGUGACAUGAGGAUCACCCAUGUGAGGAUAUCGGACGGACCUUGUUGGCUUCCGCCGCGAGAAGGCACCUCGG
- apparent Kd [1]: 43.9 nM
- apparent Kd [2]: 40.2 nM

Sequence: UUGGACGUCGUAGGAUAUGUAGGAGAUUCCUACAUGAGGAUCACCCAUGUUGACAUGGAAGAAGGACAGAAGGACGAUGUCCAU
- apparent Kd [3]: 328 nM
- apparent Kd [4]: 20.4 nM

Sequence: GGCUAGUCAGGAUAUACGAACAUGUCAAAAGACGUGAAGGGACAUGAGGAUCACCCAUGUAGAAGGGACUAGCU
- apparent Kd [1]: 24.8 nM
- apparent Kd [2]: 165 nM

Sequence: GAAUAAUAGAUCCAAUAUAUCUACAUGAGGAUCACCCAUGUGCAGGAUAUGCUAAAAUUUAAUAAGCAGAAGGGCAAGAACGGC
- apparent Kd [1]: 54.7 nM
- apparent Kd [2]: 138 nM

Sequence: UGGACUGGGCAGAAGGGACAUGAGGAUCACCCAUGUCUUGGGCUACUUCAGUCAGGAUAUGCCCAUUAAAUAUCCGUGCAUCAA
- apparent Kd [1]: 14.9 nM
- apparent Kd [2]: 73.3 nM

Sequence: AUGAGGGAAGUAGGAUAUGAUCAAGACAUGAGGAUCACCCAUGUAAUGAGGGUGUGUGUCUUUGUUCAGAAGGACUUGUAUCAA
- apparent Kd [1]: 60.4 nM
- apparent Kd [2]: 60.4 nM

Sequence: ACCGUGCAAGGAUAUCGUUACCUCGACAUGAGGAUCACCCAUGUGGCCAUAUAGCGAUUGCGAGAAGGUGCGGGUA
- apparent Kd [1]: 127 nM
- apparent Kd [2]: 112 nM

Sequence: AGUAAGAUGCAGAAGGUGUCAGCGAGAGCUACGACAUGAGGAUCACCCAUGUACUAGUGAGAGUACAAGGAUAUGCAUCUUACA
- apparent Kd [3]: 76.3 nM
- apparent Kd [4]: 8.54 nM

Sequence: CGAUAUUAUGCAGGAUAUCUUCCUUGAAUGAGGAGAGAAGGGCAUAGGGAGACAUAAGCCUUAUUACAUGAGGAUCACCCAUGU
- apparent Kd [1]: 10.7 nM
- apparent Kd [2]: 8.83 nM

Sequence: CGUAGGAUCCAGAAGGCAUGAACAUGAGGAUCACCCAUGUGAAAACACAUGAGGAUAUGGAUCCUACGAAAAGUGCGAAAGCAC
- apparent Kd [3]: 5.4 nM
- apparent Kd [4]: 4.66 nM

Sequence: UGAUAGGACAGAGGAUAUGCCGAUAGGAUCUAUUAUCGAAGAAUCCUCACAUGAGGAUCACCCAUGUAGAAGGCUGUCCUAUCU
- apparent Kd [1]: 9.32 nM
- apparent Kd [2]: 36.6 nM

Sequence: UUCGCUAAGGUGUAGCGAGACACGCAAGAAGGGUGAUGCACAUGAGGAUCACCCAUGUAAGCCUUACAGGAUAUUGCUUGCCGA
- apparent Kd [3]: 899 nM
- apparent Kd [4]: 211 nM

Sequence: GAUUGGCGACAAUUACAUGAGGAUCACCCAUGUUGUAGUAUGCAGGAUAUGUGGUAUAUUAUUUAACAGAAGGGCAAUAAUUUU
- apparent Kd [3]: 69.6 nM
- apparent Kd [4]: 85.9 nM

Sequence: UAUGAGCGAGGAUAUGCUUGGGACUGUCGGAAUGUGGCGGGACAUGAGGAUCACCCAUGUAGAAGGCGCGAGCG
- apparent Kd [1]: 95.1 nM
- apparent Kd [2]: 212 nM

Sequence: GGAUAGGACAGAGGAUAUACGUGCUAGAGAUACUAGCAGAAUUUCCUCACAUGAGGAUCACCCAUGUAGAAGGCUGUCCUAUCG
- apparent Kd [1]: 12.2 nM
- apparent Kd [2]: 216 nM

Sequence: UUGGACCUAGGAUAUACAUGAGGAUCACCCAUGUUGGCGCACGCCCACCUGGGCCCGAGUAGAAGGAGGAAUGU
- apparent Kd [1]: 18.9 nM
- apparent Kd [2]: 20.3 nM
